According to ChEMBL document CHEMBL1148785, “Second generation tetrahydroquinoline-based protein farnesyltransferase inhibitors as antimalarials” (J Med Chem, 2007):

Assays:
Plasmodium falciparum [1] = test: Inhibition of Plasmodium falciparum protein farnesyltransferase at 50 nM by scintillation proximity assay
Plasmodium falciparum [2] = test: Inhibition of Plasmodium falciparum protein farnesyltransferase at 5 nM by scintillation proximity assay
Plasmodium falciparum [3] = test: Inhibition of Plasmodium falciparum protein farnesyltransferase at 0.5 nM by scintillation proximity assay
Plasmodium falciparum [4] = test: Antimalarial activity against Plasmodium falciparum 3D7; format: functional; conditions: Plasmodium falciparum, 3D7; read-out: ED50 (the source's name)
Summary of the method: (§1)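 Asynchronous culture in type A+ erythrocytes at 0.5% parasitemia and 0.5% hematocrit, grown in RPMI-1640 with 20% heat-inactivated human A+ plasma. Compound was serially diluted from a top final 5 µM, with DMSO vehicle as 100% growth. Plates ran 48 h at 37 °C under 5% CO2/5% O2/90% N2, then [3H]-hypoxanthine (0.3 µCi) for 24 h. Filter-harvested counts were corrected for the uninfected-RBC background. ED50 by linear regression; duplicates averaged.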

Plasmodium falciparum [5] = test: Antimalarial activity against Plasmodium falciparum K1; format: functional; conditions: Plasmodium falciparum, K1; read-out: ED50 (the source's name); summary of the method: as §1

Row | SMILES | inhibition (Plasmodium falciparum [1]) [%] | inhibition (Plasmodium falciparum [2]) [%] | inhibition (Plasmodium falciparum [3]) [%] | EC50 (Plasmodium falciparum [4]) [nM] | EC50 (Plasmodium falciparum [5]) [nM]
1 | COC(=O)c1cccc(CN(C2Cc3cc(C#N)ccc3N(Cc3cncn3C)C2)S(=O)(=O)c2ccccn2)n1 (stereo not given) | 96 | 94 | 66 | 600 | 900
2 | Cn1cnc(CN2CC(N(CC(=O)NC(C)(C)C)S(=O)(=O)c3cn(C)cn3)Cc3cc(-c4ccccc4)ccc32)c1 (stereo not given) | 97 | 73 | 23 | 381 | 395
3 | Cn1cnc(S(=O)(=O)N(Cc2cccc3nsnc23)C2Cc3cc(C#N)ccc3N(Cc3cncn3C)C2)c1 (stereo not given) | 99 | 94 | 18 | 60 | 230
4 | Cc1noc(C)c1CN(C1Cc2cc(C#N)ccc2N(Cc2cncn2C)C1)S(=O)(=O)c1ccccn1 (stereo not given) | 96 | 93 | 17 | 144 | 965
5 | CC(=O)Nc1ccc(S(=O)(=O)N(Cc2ccccc2F)C2Cc3cc(C#N)ccc3N(Cc3cncn3C)C2)cc1 (stereo not given) | 25 | 4 | 4 | 150 | 150
6 | Cn1cnc(S(=O)(=O)N(CCCCCC(N)=O)C2Cc3cc(C#N)ccc3N(Cc3cncn3C)C2)c1 (stereo not given) | 98 | 87 | 31 | 150 | 73
7 | COC(=O)N1CCC(CN(C2Cc3cc(C#N)ccc3N(Cc3cncn3C)C2)S(=O)(=O)c2ccccc2Cl)CC1 (stereo not given) | 97 | 80 | 24 | 55 | 70
8 | COC(=O)N1CCC(CN(C2Cc3cc(C#N)ccc3N(Cc3cncn3C)C2)S(=O)(=O)c2ccccc2)CC1 (stereo not given) | 98 | 93 | 43 | 50 | 70
9 | COC(=O)N1CCC(CN(C2Cc3cc(C#N)ccc3N(Cc3cncn3C)C2)S(=O)(=O)c2ccc3c(c2)OCCCO3)CC1 (stereo not given) | 99 | 81 | 24 | 138 | 105
10 | Cn1cnc(CN2CC(N(CC(=O)NC(C)(C)C)S(=O)(=O)c3cccs3)Cc3cc(-c4ccccc4)ccc32)c1 (stereo not given) | 10 | 1 | 4 | 3500 | > 5000
11 | COc1ccc(S(=O)(=O)N(Cc2ccccc2F)C2Cc3cc(C#N)ccc3N(Cc3cncn3C)C2)cc1 (stereo not given) | 66 | 22 | 13 | 900 | 1000
12 | Cc1cc(=O)n(CCCCN(C2Cc3cc(C#N)ccc3N(Cc3cncn3C)C2)S(=O)(=O)c2ccccn2)c(=O)n1C (stereo not given) | 90 | 51 | 0 | 350 | 200
13 | Cn1cnc(S(=O)(=O)N(CCc2ccc(F)cc2)C2Cc3cc(C#N)ccc3N(Cc3cncn3C)C2)c1 (stereo not given) | 100 | 95 | 42 | 50 | 65
14 | Cn1cnc(S(=O)(=O)N(CCCN)C2Cc3cc(C#N)ccc3N(Cc3cncn3C)C2)c1 (stereo not given) | 60 | 5 | 5 | > 5000 | 4600
15 | CN(C)CCCN(C1Cc2cc(C#N)ccc2N(Cc2cncn2C)C1)S(=O)(=O)c1cn(C)cn1 (stereo not given) | 34 | 9 | 0 | 2600 | > 5000
16 | Cn1cnc(S(=O)(=O)N(CCOc2cccc3c2OCCO3)C2Cc3cc(C#N)ccc3N(Cc3cncn3C)C2)c1 (stereo not given) | 99 | 91 | 12 | 355 | 350

Row | SMILES | inhibition (Plasmodium falciparum [1]) [%] | inhibition (Plasmodium falciparum [2]) [%] | inhibition (Plasmodium falciparum [3]) [%] | EC50 (Plasmodium falciparum [4]) [nM] | EC50 (Plasmodium falciparum [5]) [nM]
17 | Cc1nc(C)c(S(=O)(=O)N(CC(=O)NC(C)(C)C)C2Cc3cc(C#N)ccc3N(Cc3cncn3C)C2)s1 (stereo not given) | 0 | 3 | 2 | > 5000 | > 5000
18 | COC(=O)N1CCC(CN(C2Cc3cc(C#N)ccc3N(Cc3cncn3C)C2)S(=O)(=O)c2cccc3nonc23)CC1 (stereo not given) | 99 | 89 | 31 | 135 | 100
19 | CC(=O)Nc1nc(C)c(S(=O)(=O)N(CC(=O)NC(C)(C)C)C2Cc3cc(C#N)ccc3N(Cc3cncn3C)C2)s1 (stereo not given) | 11 | 2 | 5 | > 5000 | > 5000
20 | COC(=O)c1ccnc(CN(C2Cc3cc(C#N)ccc3N(Cc3cncn3C)C2)S(=O)(=O)c2cn(C)cn2)c1 (stereo not given) | 100 | 98 | 46 | 620 | 163
21 | Cn1cncc1CN1CC(N(CCc2ccc(F)cc2)S(=O)(=O)c2ccccn2)Cc2cc(C#N)ccc21 (stereo not given) | 96 | 71 | 9 | 200 | 650
22 | Cn1cnc(S(=O)(=O)N(CCc2ccccc2)C2Cc3cc(C#N)ccc3N(Cc3cncn3C)C2)c1 (stereo not given) | 97 | 96 | 82 | 9 | 10
23 | Cn1cnc(S(=O)(=O)N(Cc2ccc3nonc3c2)C2Cc3cc(C#N)ccc3N(Cc3cncn3C)C2)c1 (stereo not given) | 99 | 95 | 30 | 56 | 65
24 | COCCCCCN(C1Cc2cc(C#N)ccc2N(Cc2cncn2C)C1)S(=O)(=O)c1ccccn1 (stereo not given) | 96 | 65 | 17 | 189 | 932
25 | Cn1cncc1CN1CC(N(CCCCNC(=O)OC(C)(C)C)S(=O)(=O)c2ccccn2)Cc2cc(C#N)ccc21 (stereo not given) | 97 | 80 | 24 | 250 | 375
26 | CCOC(=O)N1CCC(CN(C2Cc3cc(C#N)ccc3N(Cc3cncn3C)C2)S(=O)(=O)c2cn(C)cn2)CC1 (stereo not given) | 98 | 96 | 49 | 14 | 7
27 | Cn1cnc(S(=O)(=O)N(CCc2c[nH]c3ccccc23)C2Cc3cc(C#N)ccc3N(Cc3cncn3C)C2)c1 (stereo not given) | 97 | 91 | 55 | 130 | 130
28 | COC(=O)N1CCC(CN(C2Cc3cc(C#N)ccc3N(Cc3cncn3C)C2)S(=O)(=O)CS(C)(=O)=O)CC1 (stereo not given) | 15 | 0 | 0 | > 5000 | > 5000
29 | CN(C1Cc2cc(-c3ccccc3)ccc2N(Cc2cn(C)cn2)C1)S(=O)(=O)c1cn(C)cn1 (stereo not given) | 88 | 38 | 10 | > 5000 | > 5000
30 | COC(=O)N1CCC(CN(C2Cc3cc(C#N)ccc3N(Cc3cncn3C)C2)S(=O)(=O)c2cccc3cccnc23)CC1 (stereo not given) | 95 | 80 | 24 | 260 | 400
31 | COC(=O)N1CCC(CN(C2Cc3cc(C#N)ccc3N(Cc3cncn3C)C2)S(=O)(=O)c2cn(C)cn2)CC1 (stereo not given) | 97 | 95 | 54 | 9 | 4.5
32 | COC(=O)N1CCC(CN(C2Cc3cc(C#N)ccc3N(S(=O)(=O)c3cncn3C)C2)S(=O)(=O)c2ccccn2)CC1 (stereo not given) | 0 | 0 | 0 | > 5000 | 3200
